Experimental data published in ChEMBL document CHEMBL3098124, “Design, synthesis and anti-Alzheimer properties of dimethylaminomethyl-substituted curcumin derivatives” (Bioorg Med Chem Lett, 2014).

How the values were obtained:
[1] = Aqueous solubility of the compound; format: physicochemical
[2] = Antioxidant activity assessed as galvinoxyl free radical scavenging activity after 19 hrs; format: functional
Method in brief: (§1)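 In vitro scavenging of DPPH or galvinoxyl radicals by a literature method. IC50 reported in µM as mean ± S.E.M.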

[3] = system: Radical scavenging activity; test: Antioxidant activity assessed as DPPH free radical scavenging activity after 4 hrs; format: functional; method in brief: as §1
[4] = molecular target: Amyloid-beta precursor protein (Homo sapiens) (UniProt P05067); test: Inhibition of amyloid beta-42 self-aggregation (unknown origin) after 1 hr by ThT fluorescence assay
Method in brief: (§2)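 Aβ42 self-aggregation read by Thioflavin T fluorescence. Test concentrations were 5, 50 and 100 µM. Each result is the mean of 3 measurements ± SEM. Statistics by one-way ANOVA with Tukey's multiple comparison test against Aβ alone.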

[5] = molecular target: Amyloid-beta precursor protein (Homo sapiens) (UniProt P05067); test: Inhibition of amyloid beta-42 self-aggregation (unknown origin) at 100 uM after 1 hr by ThT fluorescence assay relative to control; method in brief: as §2
[6] = molecular target: Amyloid-beta precursor protein (Homo sapiens) (UniProt P05067); test: Inhibition of amyloid beta-42 self-aggregation (unknown origin) at 50 uM after 1 hr by ThT fluorescence assay relative to control; method in brief: as §2
[7] = n-octanol-water partition coefficient, log P of the compound by HPLC analysis; format: physicochemical
Method in brief: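 Experimental logP determined in an octanol–water system for two representative compounds. All other values were calculated in silico.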

[8] = Chemical stability of the compound in PBS at pH 7.4 at […] measured up to 120 mins by absorption spectroscopic analysis in absence of 0.1% FBS; format: physicochemical; conditions: buffer, pH 7.4, 2 h
Method in brief: (§3)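 Visible absorption at 410 nm tracked over time in phosphate-buffered solution, pH 7.4, under daylight. FBS was 0.1% for line 5 and absent for line 4. Stability expressed as A/A0, with A0 the absorbance at 0 min.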

[9] = Chemical stability of the compound in PBS at pH 7.4 at […] measured up to 120 mins by absorption spectroscopic analysis in presence of 0.1% FBS; format: physicochemical; conditions: buffer, pH 7.4, 2 h; method in brief: as §3

Chain of Amyloid-beta precursor protein (Homo sapiens) (P05067 whole entry): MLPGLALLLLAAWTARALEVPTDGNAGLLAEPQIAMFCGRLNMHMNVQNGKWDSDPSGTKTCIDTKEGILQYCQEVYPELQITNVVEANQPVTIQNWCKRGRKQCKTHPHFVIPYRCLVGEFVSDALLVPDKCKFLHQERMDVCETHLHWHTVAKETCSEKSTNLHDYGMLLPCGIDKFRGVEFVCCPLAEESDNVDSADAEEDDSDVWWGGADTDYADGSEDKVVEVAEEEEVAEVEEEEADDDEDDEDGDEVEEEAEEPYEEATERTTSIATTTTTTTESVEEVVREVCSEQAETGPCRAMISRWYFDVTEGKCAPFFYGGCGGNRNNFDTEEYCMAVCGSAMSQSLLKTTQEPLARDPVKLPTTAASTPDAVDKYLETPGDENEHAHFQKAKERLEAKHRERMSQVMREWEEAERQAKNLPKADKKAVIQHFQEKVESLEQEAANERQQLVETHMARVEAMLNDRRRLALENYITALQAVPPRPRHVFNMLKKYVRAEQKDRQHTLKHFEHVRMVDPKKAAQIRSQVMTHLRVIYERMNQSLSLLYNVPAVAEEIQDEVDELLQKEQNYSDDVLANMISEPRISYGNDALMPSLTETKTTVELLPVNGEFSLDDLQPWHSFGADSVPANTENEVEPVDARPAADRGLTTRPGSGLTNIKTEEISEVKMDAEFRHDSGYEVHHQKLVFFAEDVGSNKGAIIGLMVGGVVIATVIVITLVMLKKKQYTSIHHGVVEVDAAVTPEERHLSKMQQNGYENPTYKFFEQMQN

Row | IC50 [2] | IC50 [3] | SMILES | further results
1 | 41.1 µM | 11.1 µM | CN(C)Cc1cc(/C=C/C(=O)/C=C(O)/C=C/c2ccc(Cl)cc2)ccc1O | 
2 | 22 µM | 18.7 µM | Cc1ccc(/C=C/C(O)=C/C(=O)/C=C/c2ccc(O)c(CN(C)C)c2)cc1 | 
3 | 22.3 µM | 24.1 µM | CN(C)Cc1cc(/C=C/C(=O)/C=C(O)/C=C/c2ccc(F)cc2)ccc1O | 
4 | 7.6 µM | 1.5 µM | CN(C)Cc1cc(/C=C/C(=O)/C=C(O)/C=C/c2ccc(O)cc2)ccc1O | 
5 | 11.9 µM | 15.1 µM | COc1ccc(/C=C/C(O)=C/C(=O)/C=C/c2ccc(O)c(CN(C)C)c2)cc1 | 

Second part, the compound before the results:

Row | SMILES | IC50 [2] | IC50 [3] | further results
6 | COc1cc(/C=C/C(O)=C/C(=O)/C=C/c2ccc(O)c(CN(C)C)c2)ccc1O.Cl |  |  | solubility [1]: 1.2 mg/mL
7 | COc1cc(/C=C/C(=O)CC(=O)/C=C/c2ccc(O)c(OC)c2)ccc1O |  |  | inhibition [4]: Dose-dependent effect; inhibition [5]: 29%; inhibition [6]: 24%
8 | CN(C)Cc1cc(/C=C/C(=O)/C=C(O)/C=C/c2ccc(O)c(CN(C)C)c2)ccc1O [listing 1 of 2 here] | 4.9 µM | 1.6 µM | logP [7]: 3.48; Stability [8]: Stable; Stability [9]: Stable
9 | CN(C)Cc1cc(/C=C/C(=O)/C=C(O)/C=C/c2ccc(O)c(CN(C)C)c2)ccc1O [listing 2 of 2 here] |  |  | inhibition [4]: Dose-dependent effect; inhibition [5]: 32%; inhibition [6]: 28%
10 | CN(C)Cc1cc(/C=C/C(=O)/C=C(O)/C=C/c2ccc(O)c(CN(C)C)c2)ccc1O.Cl.Cl |  |  | solubility [1]: 16.7 mg/mL
11 | CN(C)Cc1cc(/C=C/C(=O)/C=C(O)/C=C/c2cccc(O)c2)ccc1O | 6.9 µM | 4 µM | 
12 | COc1cc(/C=C/C(O)=C/C(=O)/C=C/c2ccc(O)c(CN(C)C)c2)ccc1O |  |  | logP [7]: 3.65
13 | COc1ccc(/C=C/C(O)=C/C(=O)/C=C/c2ccc(O)c(CN(C)C)c2)cc1OC | 27.4 µM | 29.9 µM | 
